Measured values published in ChEMBL document CHEMBL4004855, “Synthesis of hetero annulated isoxazolo-, pyrido- and pyrimido carbazoles: Screened for in vitro antitumor activity and structure activity relationships, a novel 2-amino-4-(3'-bromo-4'-methoxyphenyl)-8-chloro-11H-pyrimido[4,5-a]carbazole as an antitumor agent” (Eur J Med Chem, 2017).
Active and inactive are the calls of the source. The calls are words filed in the database; no cut-off is given here.

Legend:
Format in all cases: functional, cell-based
MCF7 [1] = test: Cytotoxicity against human MCF7 cells assessed as reduction in cell viability after 48 hrs by MTT assay; details: for IC50: MCF7, 48 h
Method in brief: (§1)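 Cells kept in DMEM with 10% FBS, glutamine, HEPES and antibiotics at 37°C, 5% CO2. Seeded at 1×10⁴ cells/well and grown 48 h to 75% confluence, then exposed to serially diluted compounds for 48 h. MTT added for 4 h at 37 °C, formazan dissolved in DMSO, OD read at 620 nm. Viability is given as % of control OD, and IC50 is read from the viability-versus-concentration plot. Three independent experiments in triplicate.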

A549 [2] = test: Cytotoxicity against human A549 cells assessed as reduction in cell viability after 48 hrs by MTT assay; details: for IC50: A549, 48 h; method in brief: as §1
MCF7 [3] = test: Induction of morphological changes in human MCF7 cells assessed as cell shrinkage after 24 hrs by phase contrast microscopy
MCF7 [4] = test: Induction of morphological changes in human MCF7 cells assessed as membrane blebbing after 24 hrs by phase contrast microscopy
MCF7 [5] = test: Induction of morphological changes in human MCF7 cells assessed as formation of floating cells after 24 hrs by phase contrast microscopy
MCF7 [6] = test: Induction of apoptosis in human MCF7 cells assessed as chromatin condensation after 24 hrs by AO/EB-dual staining based fluorescent microscopic analysis
Method in brief: (§2)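 Treated cells were collected, washed in PBS (pH 7.2), and stained with an AO/EtBr mixture (1:1; […] each in water) for 2 min. They were then washed twice with PBS and viewed by fluorescence microscopy at 400× with a 480 nm excitation filter. Green marks intact membranes; orange/red marks damaged membranes and condensed nuclei. Untreated cells served as control.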

MCF7 [7] = test: Induction of apoptosis in human MCF7 cells assessed as nuclear fragmentation after 24 hrs by DAPI-staining based fluorescence microscopic analysis
Method in brief: (§3)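 Cells were grown on glass coverslips, treated for 24 h, fixed, and permeabilised with 0.2% Triton X-100 for 10 min at room temperature. They were then stained with DAPI for 3 min and examined by fluorescence microscopy for condensed chromatin and nuclear fragmentation. Untreated cells served as control.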

A549 [8] = test: Induction of apoptosis in human A549 cells assessed as nuclear fragmentation after 24 hrs by DAPI-staining based fluorescence microscopic analysis; method in brief: as §3
A549 [9] = test: Induction of morphological changes in human A549 cells assessed as cell shrinkage after 24 hrs by phase contrast microscopy
A549 [10] = test: Induction of morphological changes in human A549 cells assessed as membrane blebbing after 24 hrs by phase contrast microscopy
A549 [11] = test: Induction of morphological changes in human A549 cells assessed as formation of floating cells after 24 hrs by phase contrast microscopy
A549 [12] = test: Induction of apoptosis in human A549 cells assessed as chromatin condensation after 24 hrs by AO/EB-dual staining based fluorescent microscopic analysis; method in brief: as §2

Row | Compound | Activity (MCF7 [1]) | IC50 (MCF7 [1]) | Activity (A549 [2]) | IC50 (A549 [2]) | Activity (MCF7 [3]) | Activity (MCF7 [4]) | Activity (MCF7 [5]) | Activity (MCF7 [6]) | Activity (MCF7 [7]) | Activity (A549 [8]) | Activity (A549 [9]) | Activity (A549 [10]) | Activity (A549 [11]) | Activity (A549 [12])
1 | COc1ccc(-c2nc(N)nc3c2ccc2c4cccc(C)c4[nH]c23)cc1Br | Dose-dependent effect | 28 µM | Dose-dependent effect | 31 µM |  |  |  |  |  |  |  |  |  | 
2 | COc1ccc(-c2onc3c2CCc2c-3[nH]c3ccccc23)cc1Br | Dose-dependent effect | 31 µM | Dose-dependent effect | 33 µM |  |  |  |  |  |  |  |  |  | 
3 | COc1ccc(-c2nc(N)nc3c2ccc2c4cc(C)ccc4[nH]c23)cc1Br | Dose-dependent effect | 22 µM | Dose-dependent effect | 24 µM | Dose-dependent effect | Dose-dependent effect | Dose-dependent effect | inactive | Active | Active | Dose-dependent effect | Dose-dependent effect | Dose-dependent effect | 
4 | CCOc1nc2c(c(-c3ccc(OC)c(Br)c3)c1C#N)CCc1c-2[nH]c2ccc(C)cc12 | Dose-dependent effect | 25 µM | Dose-dependent effect | 29 µM | Dose-dependent effect | Dose-dependent effect | Dose-dependent effect | inactive | Active |  | Dose-dependent effect | Dose-dependent effect | Dose-dependent effect | Active
5 | COc1ccc(-c2nc(N)nc3c2ccc2c4ccccc4[nH]c23)cc1Br | Dose-dependent effect | 26 µM | Dose-dependent effect | 29 µM |  |  |  |  |  |  |  |  |  | 
6 | CCOc1nc2c(c(-c3ccc(OC)c(Br)c3)c1C#N)CCc1c-2[nH]c2ccc(Cl)cc12 | Dose-dependent effect | 25 µM | Dose-dependent effect | 32 µM | Dose-dependent effect | Dose-dependent effect | Dose-dependent effect | Active |  | inactive | Dose-dependent effect | Dose-dependent effect | Dose-dependent effect | 
7 | CCOc1nc2c(c(-c3ccc(OC)c(Br)c3)c1C#N)CCc1c-2[nH]c2c(C)cccc12 | Dose-dependent effect | 36 µM | Dose-dependent effect | 39 µM |  |  |  |  |  |  |  |  |  | 
8 | CCOc1nc2c(c(-c3ccc(OC)c(Br)c3)c1C#N)CCc1c-2[nH]c2ccccc12 | Dose-dependent effect | 35 µM | Dose-dependent effect | 37 µM |  |  |  |  |  |  |  |  |  | 
9 | COc1ccc(-c2onc3c2CCc2c-3[nH]c3c(C)cccc23)cc1Br | Dose-dependent effect | 32 µM | Dose-dependent effect | 35 µM |  |  |  |  |  |  |  |  |  | 
10 | COc1ccc(-c2nc(N)nc3c2ccc2c4cc(Cl)ccc4[nH]c23)cc1Br | Dose-dependent effect | 20 µM | Dose-dependent effect | 25 µM | Dose-dependent effect | Dose-dependent effect | Dose-dependent effect | Active |  | inactive | Dose-dependent effect | Dose-dependent effect | Dose-dependent effect | Active
11 | COc1ccc(-c2onc3c2CCc2c-3[nH]c3ccc(C)cc23)cc1Br | Dose-dependent effect | 21 µM | Dose-dependent effect | 28 µM | Dose-dependent effect | Dose-dependent effect | Dose-dependent effect | inactive | Active | Active | Dose-dependent effect | Dose-dependent effect | Dose-dependent effect | Active
